# Screening results (PubChem BioAssay)
# An excerpt weighted towards active compounds, which were near 4.1% of everything screened.
# TAG inh: inhibitors of triacylglycerol accumulation, primary screen, cell-based, uHTS, fluorescence, H9c2; inhibition, % at 12.5 µM; H9c2 cells, Nile Red lipid (TAG) fluorescence; cells loaded with 200 µM oleic acid; actives 0.66% (n = 230,000); AID 651582, 2012;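 active = pattern-corrected inhibition of lipid staining of at least 50% with the nuclear-stain viability signal not falling by more than 50%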;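 note: 0% = DMSO wells and 100% = triacsin C control wells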
# AHR activator: AHR activators, primary screen, cell-based, luminescence, luciferase reporter, human | Aryl hydrocarbon receptor (Homo sapiens), P35869 | AHR-responsive luciferase reporter cells | activation, % at 5 µM | actives 2.5% (n = 320,000) | AID 2796, 2010; in the data active = activation above about 47%;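 note: 0% = vehicle wells and 100% = reference agonist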
# Target sequence (P35869 whole entry, looked up): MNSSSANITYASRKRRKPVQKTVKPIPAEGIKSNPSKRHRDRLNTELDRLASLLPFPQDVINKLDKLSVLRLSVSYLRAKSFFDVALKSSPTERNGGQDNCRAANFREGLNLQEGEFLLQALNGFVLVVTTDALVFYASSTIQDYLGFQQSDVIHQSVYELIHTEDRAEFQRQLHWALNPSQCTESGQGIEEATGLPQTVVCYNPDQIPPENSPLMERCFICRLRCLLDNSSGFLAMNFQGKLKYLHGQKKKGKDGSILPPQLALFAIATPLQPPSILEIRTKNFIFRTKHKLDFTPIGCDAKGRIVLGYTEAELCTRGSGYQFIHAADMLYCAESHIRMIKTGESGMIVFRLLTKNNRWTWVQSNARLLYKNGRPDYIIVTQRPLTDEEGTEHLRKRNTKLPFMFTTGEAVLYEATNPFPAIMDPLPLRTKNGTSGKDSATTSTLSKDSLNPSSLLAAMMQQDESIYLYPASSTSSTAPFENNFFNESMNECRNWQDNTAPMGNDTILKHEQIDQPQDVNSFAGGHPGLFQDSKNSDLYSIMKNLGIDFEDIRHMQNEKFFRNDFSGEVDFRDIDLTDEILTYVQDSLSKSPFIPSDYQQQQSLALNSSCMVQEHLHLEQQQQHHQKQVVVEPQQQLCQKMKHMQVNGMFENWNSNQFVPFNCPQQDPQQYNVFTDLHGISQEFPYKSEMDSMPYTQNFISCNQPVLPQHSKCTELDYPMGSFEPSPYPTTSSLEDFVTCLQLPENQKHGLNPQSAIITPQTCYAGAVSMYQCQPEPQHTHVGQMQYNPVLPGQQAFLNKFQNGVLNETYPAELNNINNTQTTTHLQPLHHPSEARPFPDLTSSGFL
# Efflux pump inh: inhibitors of Candida efflux pumps in yeast, primary screen, S. cerevisiae, Nile Red, multiplex. inhibition, % at 10 µM. S. cerevisiae Candida pump triplex. actives 0.44% (n = 330,000);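 active = plate passing quality check with inhibition over a set limit, or well fluorescence over plate mean plus 4 SD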;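 note: Nile Red retained in pooled yeast measured as flow cytometry median fluorescence; 0% = buffer negative control and 100% = Enniatin B positive control; higher means more Nile Red kept so more efflux inhibition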
# Tb MetRS inh: T. brucei MetRS inhibitors, primary screen, biochemical, luminescence | methionyl-tRNA synthetase (Trypanosoma brucei brucei) | inhibition, % at 11.9 µM | AID 624268, 2012 | actives 0.4% (n = 360,000) | purified T. brucei MetRS, ATP depletion, Kinase-Glo luminescence;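 active = inhibition above a per-plate cutoff of the control wells' mean inhibition plus 3 SD, cut at about 5.5% in these data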;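 note: 0% = DMSO wells median and 100% = median of wells with control inhibitor compound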
#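 Material – parasite MetRS enzyme · Medium – HEPES-MgCl2-KCl buffer plus DTT, spermine, BSA, pyrophosphatase · Reagent – ATP, methionine and E. coli bulk tRNA substrates · Times – 15 min enzyme-compound preincubation, 2 h reaction, 10 min detection, 25 °C · Measured by – luminescence of leftover ATP · Evaluation – percent inhibition relative to median high and low control wells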
# SMARCA2 activ: SMARCA2 (BRM) function activators, primary screen, cell-based, luminescence, high throughput. actives 1% (n = 370,000). activation, % at 9.1 µM. MG213 cells, MMTV-luciferase reporter, dexamethasone, overnight; in the data active = activation above about 7.8%;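 note: 0% = vehicle wells and 100% = reference activator wells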
# SMARCA2 act conf: SMARCA2 (BRM) function activators, confirmation, cell-based, luminescence, triplicate; actives 30% (n = 3,500); MG213 cells, MMTV-luciferase with dexamethasone, overnight; MG213 cells expressing E1A, Rb sequestered; DMSO wells 0%, reference activator 100%; activation, % at 9.1 µM; AID 652260, 2013; shares compounds with SMARCA2 activ;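 active = activation above its plate's cutoff, the mean activation of tested wells plus 3 SD, cut at about 7.9% in these data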
# VP16 Luc act: GAL4-VP16 luciferase reporter activation, counter-screen for SMARCA2 (BRM) activator project, cell-based, pG5luc, luminescence, high throughput. shares compounds with SMARCA2 activ. HEK293 GAL4-VP16 pG5luc reporter; scaled: DMSO wells 0%, SAHA wells 100%. activation, % at 9.1 µM. actives 41% (n = 3,500);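 active = activation above the solvent-only control well mean plus 3 SD, averaged across control plates, cut at about 5.2% in these data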
# Active calls of the source: *; · = no result shown.
SMILES,TAG inh,AHR activator,Efflux pump inh,Tb MetRS inh,SMARCA2 activ,SMARCA2 act conf,VP16 Luc act
CCOC(=O)[C@]12CCCC=C1N(CCc1ccc(Cl)cc1)C(=O)[C@@H]2CC(=O)NCCC(C)C,·,·,·,·,-4,·,·
Cc1ccc(-c2noc(-c3ccoc3C)n2)cc1,·,11,0,-1,10*,8.2*,10*
COc1ccc(CCn2c(SCCN3CCCCC3)nc3ccccc3c2=O)cc1OC,·,-3,0,0,13*,2,2
C[C@H]1[C@@H]2C[C@@]3(O[C@H](c4ccccn4)N=C3C[C@@H]1c1ccccc1)N(Cc1ccncc1)C2=O,·,·,·,·,-1,·,·
CCOC(=O)C1CCN(Cc2nc3ccc([N+](=O)[O-])cc3c(=O)n2-c2ccc(OC)cc2OC)CC1,6,15,0,0,9.1*,0,2
Cc1cc(C)cc(NC(=O)C(OC(=O)Cn2cnc3c2c(=O)n(C)c(=O)n3C)c2ccccc2)c1 (stereo not drawn),4,9,0,0,2,·,·
Cc1ccsc1C(=O)NNC(=O)C1CCCCC1C(=O)O (stereo not drawn),2,4,0,-1,2,·,·
CN(C)CCNC(=O)c1cccc2nc3c(ccc4ccccc43)nc12,51*,·,·,0,19*,32*,4
Cc1ccccc1C1c2[nH]c3ccccc3c2CCN1C(=O)c1ccc(=O)n(C)n1 (stereo not drawn),-1,21,0,1,9.6*,2,1
Cc1ccc(Cn2cc(COC(=O)N3CCOCC3)nn2)cc1,·,·,·,·,-1,·,·
CS(=O)(=O)n1nc(-c2ccccc2)nc1N,·,0,0,-1,-3,·,·
COC(=O)C1CN(CCc2ccccc2)CCS(=O)(=O)N1Cc1ccc(OC)cc1 (stereo not drawn),·,·,·,·,-1,·,·
COc1ccc(C(C(=O)NC(C)(C)C)N(Cc2ccc(C)cc2)C(=O)CCC(=O)Nc2cc(C)on2)cc1 (stereo not drawn),41,-4,0,0,2,·,·
O=C(NN=Cc1ccc2c(c1)OCO2)c1ccccc1,-10,·,·,0,11*,8.7*,8.4*
COc1cc(-c2cnc3c(NC=O)cc(-c4ccc(N5CCN(C)CC5)cc4)cn23)cc(OC)c1OC,11,·,·,0,8.5*,9.3*,14*
Cc1cc2ccccn2c1C(=O)Nc1cccc(Cl)c1,9,36,0,0,8.1*,5,3
CCCC(=O)Nc1ccc(NC(=O)c2ccco2)cn1,5,1,0,0,3,·,·
CCCN1C2=NCCN2c2ccccc21,-8,2,0,-1,2,·,·
COCCNCC(O)CON=C1c2ccccc2-c2ccccc21 (stereo not drawn),6,25,0,0,0,·,·
COCC(=O)Nc1ccc(OCc2ccccc2)cc1,·,2,0,0,2,·,·
O=S(=O)(Nc1ccc(Cl)nn1)c1ccccc1,-8,0,0,0,-4,·,·
COc1cc(/C=N/NS(=O)(=O)c2ccc(C)cc2)ccc1OCc1ccc(C(=O)O)cc1,-26,0,0,0,9.4*,19*,14*
CN1CCN(c2ccc(-c3cc(NC=O)c4ncc(-c5ccc(F)cc5)n4c3)cc2)CC1,10,·,·,0,10*,14*,12*
CN(C)c1ccc(/C=C(/C#N)C(=O)Nc2nc3c(s2)CCN(Cc2ccccc2)C3)cc1,-73,·,·,0,8.9*,-5,6.9*
C[C@@H]1OC(c2ccccc2)N(C)[C@H]2C[C@H]3c4[nH]c5cccc(-c6ccccc6)c5c4CCN3C[C@@H]12 (stereo partly drawn),·,·,·,·,-3,·,·
SMILES,TAG inh,AHR activator,Efflux pump inh,Tb MetRS inh,SMARCA2 activ,SMARCA2 act conf,VP16 Luc act
O=[N+]([O-])c1cccc(-c2cn3ccccc3n2)c1,-14,3,0,0,12*,11*,4
O=C1NC(c2ccccc2)(c2ccccc2)C(=O)N1CNc1ccccn1,·,·,·,·,1,·,·
CC(=O)CC[C@@H]1CC[C@]2(CCCN(C(=O)c3ccc4ccccc4n3)C2)O1,·,·,·,·,3,·,·
COc1cccc(-c2cnc3c(NC=O)cc(-c4cccc(C(=O)N(C)C)c4)cn23)c1,150,·,·,0,12*,7,5
C/C=C/C=C/C(=O)c1cc(C)c(OC(=O)CNC(=O)OC(C)(C)C)c(C)c1O,·,·,·,·,-3,·,·
CSc1ccccc1NC(=O)c1ccc([N+](=O)[O-])cc1,7,-6,0,0,-2,·,·
COc1ccc(N2CC(C(=O)Nc3ccc(S(=O)(=O)Nc4nc(C)cc(C)n4)cc3)CC2=O)cc1 (stereo not drawn),·,1,0,0,9.4*,-2,0
Cc1ccc2c(c1)C1CS(=O)(=O)N(CC(C)C)CN1C2 (stereo not drawn),·,·,·,·,3,·,·
CC(=O)c1ccc(N2CCN(S(=O)(=O)c3ccc4c(c3)C(Cl)(Cl)C(=O)N4)CC2)cc1,4,·,·,-1,10*,4,1
COc1ccc(-c2csc(C(O)c3ccc(F)cc3)n2)cn1 (stereo not drawn),-17,·,·,0,8.1*,2,2
Cc1ccc2c(c1)N(CC(=O)NCC(C)c1ccccc1)C(=O)c1cccnc1O2 (stereo not drawn),-15,1,0,1,12*,-3,0
O=C(Cc1ccccc1Cl)Nc1cc(S(=O)(=O)N2CCOCC2)ccc1N1CCOCC1,-36,2,0,0,8.0*,4,0
Cc1cccc(C(=O)OCC(=O)NCc2cccs2)c1,-8,0,0,1,-2,·,·
CCOc1cccc(C(=O)Nc2ccncc2)c1,-14,37,0,0,-4,·,·
Nc1nc(Nc2ccccc2F)sc1C(=O)c1ccccc1,·,10,0,0,8.2*,13*,6.9*
COc1ccc2nc(NC(=O)C3CSC4(C)CCC(=O)N34)sc2c1 (stereo not drawn),18,5,0,0,6,·,·
Cc1ccc(NC(=O)CCNS(=O)(=O)c2cc(Br)cnc2N)c(Cl)c1,·,1,0,·,·,·,·
Cc1ccc2c(c1)sc1nc(=O)n(-c3ccccc3)c(=O)n12,3,-4,0,0,12*,8.4*,12*
